Several values for one entry are separate records, joined by “and”; a condition that tells them apart may be missing. Equal values may be shown once.
How the values were obtained:
α1β2γ2 GABAA receptor [1] = target: T1, α1β2γ2 GABAA receptor (Homo sapiens, UniProt P14867+P18507+P47870); assay: P4S concentration-response with and without 200 nM zuranolone, Ltk cells; type: cell-based; conditions: for EC50: EC50 of P4S, α1β2γ2, Ltk cells
Method in brief: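 Ltk cells stably expressing α1β2γ2; whole-cell patch clamp at −80 mV, n = 11. P4S was applied at 0.1–1000 μM in log steps, with or without a fixed 200 nM test compound. Currents were normalized to the maximum current from a saturating GABA concentration.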

sigma = conditions: 10 μM, ref Martinez-Botella et al., 2017; cited from earlier work
α4β3δ GABAA receptor [2] = target: T2, α4β3δ GABAA receptor (Homo sapiens, UniProt P28472+P48169); assay: Synergy with diazepam, α4β3δ in CHO cells; type: cell-based
T2 sequence (P48169 36-554): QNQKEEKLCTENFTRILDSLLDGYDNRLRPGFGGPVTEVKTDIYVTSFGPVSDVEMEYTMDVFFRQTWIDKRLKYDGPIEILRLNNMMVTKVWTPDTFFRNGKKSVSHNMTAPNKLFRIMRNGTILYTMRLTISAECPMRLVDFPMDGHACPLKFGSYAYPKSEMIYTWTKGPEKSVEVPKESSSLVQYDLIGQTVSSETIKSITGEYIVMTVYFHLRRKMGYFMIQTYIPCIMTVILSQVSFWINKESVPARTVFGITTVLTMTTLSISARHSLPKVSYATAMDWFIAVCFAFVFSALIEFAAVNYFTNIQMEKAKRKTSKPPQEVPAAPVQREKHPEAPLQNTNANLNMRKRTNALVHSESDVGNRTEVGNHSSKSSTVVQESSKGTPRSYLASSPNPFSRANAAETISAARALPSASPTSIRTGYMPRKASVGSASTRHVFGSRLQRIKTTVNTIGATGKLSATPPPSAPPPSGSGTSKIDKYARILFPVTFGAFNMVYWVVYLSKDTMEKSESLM
T2 sequence (P28472 26-473): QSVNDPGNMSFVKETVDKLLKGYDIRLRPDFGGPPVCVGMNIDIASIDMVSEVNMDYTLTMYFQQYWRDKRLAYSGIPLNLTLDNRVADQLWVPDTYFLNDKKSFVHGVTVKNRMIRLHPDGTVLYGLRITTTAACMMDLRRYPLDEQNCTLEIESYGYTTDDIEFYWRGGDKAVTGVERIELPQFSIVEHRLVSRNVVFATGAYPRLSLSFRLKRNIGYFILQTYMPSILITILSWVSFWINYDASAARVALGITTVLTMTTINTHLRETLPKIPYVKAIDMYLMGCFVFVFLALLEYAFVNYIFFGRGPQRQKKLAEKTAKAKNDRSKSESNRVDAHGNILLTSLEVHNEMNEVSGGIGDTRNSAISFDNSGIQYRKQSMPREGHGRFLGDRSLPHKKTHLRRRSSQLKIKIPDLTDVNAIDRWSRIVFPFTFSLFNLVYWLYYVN
T2 sequence (O14764 17-452 partner limits assumed): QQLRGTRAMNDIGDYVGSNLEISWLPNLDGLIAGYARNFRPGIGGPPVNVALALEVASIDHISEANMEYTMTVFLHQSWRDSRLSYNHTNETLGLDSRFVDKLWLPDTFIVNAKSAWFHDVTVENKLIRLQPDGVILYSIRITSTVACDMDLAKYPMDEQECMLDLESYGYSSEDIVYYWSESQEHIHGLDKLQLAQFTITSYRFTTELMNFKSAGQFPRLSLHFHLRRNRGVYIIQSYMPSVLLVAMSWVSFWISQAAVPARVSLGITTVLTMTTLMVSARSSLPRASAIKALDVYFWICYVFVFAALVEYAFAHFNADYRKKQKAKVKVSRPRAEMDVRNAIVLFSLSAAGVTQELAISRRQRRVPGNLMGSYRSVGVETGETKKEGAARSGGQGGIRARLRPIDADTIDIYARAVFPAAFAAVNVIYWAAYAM

α1β2γ2 GABAA receptor [3] = target: T1, α1β2γ2 GABAA receptor; assay: Whole cell patch clamp, GABA-evoked currents, α1β2γ2 in Ltk cells; type: cell-based
Method in brief: (§1)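 Whole-cell patch clamp at −80 mV in Ltk cells (stable α1β2γ2, n = 7; α2β2γ2, n = 3) or CHO cells (transient α4β3δ, n = 6). Each cell received test compound (0.1% DMSO) sequentially at 0.01–10 μM, 30 s before each 2 s pulse of 2 μM GABA. Gravity-fed perfusion, exchange within 300–500 ms. For δ-containing cells, DS-2 was applied at the end to confirm δ expression. Potentiation = peak ratio ×100.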

α4β3δ GABAA receptor [4] = target: T2, α4β3δ GABAA receptor; assay: Whole cell patch clamp, GABA-evoked currents, α4β3δ in CHO cells; type: cell-based
Method in brief: as §1

[5] = target: human recombinant α1β1γ2 GABAA receptor (Homo sapiens, UniProt P14867+P18505); assay: Two electrode voltage clamp, α1β1γ2 in Xenopus oocytes; type: cell-based
Method in brief: (§2)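 Xenopus oocytes expressing subunit cDNA; two-electrode voltage clamp at −80 mV, 18 °C, superfused with OR2 medium pH 7.4. Submaximal GABA given alone for 15 s, then co-applied with test compound at half-log steps 0.1–10 μM (0.3% DMSO). GABA: 10 μM for α1β1γ2, 3 μM for α6β3δ. n = 3 cells per concentration. Potentiation = peak amplitude with test compound / GABA alone ×100.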

β-band EEG power = assay: PharmacoEEG, β-band EEG power and sleep/wake; type: in vivo; conditions: rat; for sleep time: p < 0.05
Method in brief: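 Adult male Sprague Dawley rats (n = 7 per group) with implanted epidural EEG screw electrodes and EMG were tested after 2 weeks' recovery. After 1 h baseline, they received test compound (0.3, 3 or 20 mg/kg) or vehicle (30% SBECD) PO, followed by 6 h continuous EEG. Sleep/wake was scored in 10 s epochs from EEG/EMG and checked by a blinded expert. Analysis used one-way ANOVA and two-way repeated-measures ANOVA vs vehicle.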

[6] = target: human recombinant α3β3γ2 GABAA receptor (Homo sapiens, UniProt P28472+P34903); assay: IonWorks Barracuda patch clamp, α3β3γ2 in HEK cells; type: cell-based
Sequence of human recombinant α3β3γ2 GABAA receptor (P34903 29-492): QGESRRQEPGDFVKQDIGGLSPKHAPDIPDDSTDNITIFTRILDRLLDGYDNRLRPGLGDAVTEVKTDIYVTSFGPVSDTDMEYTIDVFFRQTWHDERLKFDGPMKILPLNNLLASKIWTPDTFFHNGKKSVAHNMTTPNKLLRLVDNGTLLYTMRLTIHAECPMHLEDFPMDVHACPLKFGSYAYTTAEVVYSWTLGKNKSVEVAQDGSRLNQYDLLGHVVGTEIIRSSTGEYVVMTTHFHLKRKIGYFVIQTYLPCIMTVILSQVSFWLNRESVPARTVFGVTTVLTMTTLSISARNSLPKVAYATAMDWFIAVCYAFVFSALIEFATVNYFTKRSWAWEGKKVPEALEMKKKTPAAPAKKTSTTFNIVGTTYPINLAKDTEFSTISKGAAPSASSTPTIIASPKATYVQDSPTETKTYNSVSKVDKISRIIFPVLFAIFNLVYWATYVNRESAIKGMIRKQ
Sequence of human recombinant α3β3γ2 GABAA receptor (P28472 26-473): as the sequence (P28472 26-473) above
Sequence of human recombinant α3β3γ2 GABAA receptor (P18507 40-475 partner): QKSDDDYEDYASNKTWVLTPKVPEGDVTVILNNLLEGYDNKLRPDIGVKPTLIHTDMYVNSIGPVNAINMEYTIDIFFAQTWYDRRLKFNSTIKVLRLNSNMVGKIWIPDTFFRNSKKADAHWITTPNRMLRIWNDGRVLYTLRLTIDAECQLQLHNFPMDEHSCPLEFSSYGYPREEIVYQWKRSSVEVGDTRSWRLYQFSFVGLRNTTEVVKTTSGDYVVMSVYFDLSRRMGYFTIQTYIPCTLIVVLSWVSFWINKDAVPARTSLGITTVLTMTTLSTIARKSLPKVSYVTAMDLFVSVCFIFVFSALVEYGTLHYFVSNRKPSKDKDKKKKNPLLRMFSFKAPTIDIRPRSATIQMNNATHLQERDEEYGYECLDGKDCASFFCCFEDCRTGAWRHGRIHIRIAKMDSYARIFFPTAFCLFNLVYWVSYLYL
Method in brief: (§3)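 HEK cells stably expressing human receptors; automated perforated-patch whole-cell recording at −70 mV. Extracellular buffer pH 7.4; KCl-based intracellular solution pH 7.2. Submaximal GABA applied alone, then co-applied with test compound at half-log steps 0.01–30 μM (0.3% DMSO, 0.02% Cremophor); n = 4 per concentration. GABA: 5 μM α1β3γ2, 2 μM α2β3γ2, 12.5 μM α3β3γ2, 2 μM α5β3γ2. Potentiation = peak with test compound / peak with GABA alone ×100.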

[7] = Phase 1, healthy volunteers, ref Hoffmann et al., 2019, cited from earlier work
[8] = system: 22 nuclear hormone receptors; conditions: ref Martinez-Botella et al., 2017; cited from earlier work
[9] = target: human recombinant α2β3γ2 GABAA receptor (Homo sapiens, UniProt P28472+P47869); assay: IonWorks Barracuda patch clamp, α2β3γ2 in HEK cells; type: cell-based
Method in brief: as §3

PTZ-induced seizures = assay: Pentylenetetrazole-induced seizures; type: in vivo, mouse; conditions: vehicle 751 ± 67 s
glycine = conditions: 10 μM, ref Martinez-Botella et al., 2017; cited from earlier work
[10] = Brain and plasma pharmacokinetics after single IP or PO dose; type: in vivo, mouse; conditions: for time of maximum plasma concentration (Cmax) post dose: CD1 mouse; for Cmax / bioavailability: male, CD-1, mouse, plasma, 10 mg/kg
Method in brief: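 Adult male CD-1 mice received a single 10 mg/kg dose: IP in 15% HP-β-CD or PO in 30% SBECD. Sampling: IP at 0.5–8 h (n = 2 per time point); PO at 0.167–12 h (n = 3 per time point). Plasma (K2 EDTA) and snap-frozen brain were collected. Brain was homogenized in 3 vol PBS, extracted by acetonitrile precipitation with internal standard, and assayed by LC-MS/MS (C18, water:methanol gradient, positive MRM). Brain:plasma ratio from a single point at 1 h.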

[11] = target: human recombinant α1β3γ2 GABAA receptor (Homo sapiens, UniProt P14867+P28472); assay: IonWorks Barracuda patch clamp, α1β3γ2 in HEK cells; type: cell-based
Sequence of human recombinant α1β3γ2 GABAA receptor (P14867 28-456): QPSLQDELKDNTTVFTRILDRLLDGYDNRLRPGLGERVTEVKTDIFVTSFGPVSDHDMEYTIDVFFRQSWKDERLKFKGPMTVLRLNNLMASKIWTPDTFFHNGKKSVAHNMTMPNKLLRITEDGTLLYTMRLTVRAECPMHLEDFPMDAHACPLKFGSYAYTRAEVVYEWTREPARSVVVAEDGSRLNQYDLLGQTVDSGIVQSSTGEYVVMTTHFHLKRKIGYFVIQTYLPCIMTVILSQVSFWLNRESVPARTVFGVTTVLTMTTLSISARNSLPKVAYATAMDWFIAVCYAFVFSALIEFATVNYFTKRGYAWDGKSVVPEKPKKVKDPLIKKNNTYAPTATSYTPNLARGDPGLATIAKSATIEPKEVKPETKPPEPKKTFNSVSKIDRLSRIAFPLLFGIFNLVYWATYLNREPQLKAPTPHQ
Sequence of human recombinant α1β3γ2 GABAA receptor (P28472 26-473): as the sequence (P28472 26-473) above
Sequence of human recombinant α1β3γ2 GABAA receptor (P18507 40-475 partner): as the sequence (P18507 40-475 partner) above
Method in brief: as §3

[12] = target: human recombinant α6β3δ GABAA receptor (Homo sapiens, UniProt P28472+Q16445); assay: Two electrode voltage clamp, α6β3δ in Xenopus oocytes; type: cell-based
Sequence of human recombinant α6β3δ GABAA receptor (Q16445 20-453): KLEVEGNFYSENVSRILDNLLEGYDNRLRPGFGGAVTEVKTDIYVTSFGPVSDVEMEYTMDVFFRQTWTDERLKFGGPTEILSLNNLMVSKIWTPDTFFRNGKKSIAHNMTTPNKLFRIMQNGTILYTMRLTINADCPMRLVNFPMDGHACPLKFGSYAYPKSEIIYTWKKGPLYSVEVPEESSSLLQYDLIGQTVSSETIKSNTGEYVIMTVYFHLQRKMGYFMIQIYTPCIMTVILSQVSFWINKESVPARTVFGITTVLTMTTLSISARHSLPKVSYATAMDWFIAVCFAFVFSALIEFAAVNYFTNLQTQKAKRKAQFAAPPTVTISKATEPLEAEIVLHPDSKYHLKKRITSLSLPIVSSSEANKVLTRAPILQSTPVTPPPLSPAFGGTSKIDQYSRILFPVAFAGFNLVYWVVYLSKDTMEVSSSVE
Sequence of human recombinant α6β3δ GABAA receptor (P28472 26-473): as the sequence (P28472 26-473) above
Sequence of human recombinant α6β3δ GABAA receptor (O14764 17-452 partner limits assumed): as the sequence (O14764 17-452 partner limits assumed) above
Method in brief: as §2

8 cardiac ion channels = conditions: ref Martinez-Botella et al., 2017; cited from earlier work
[13] = Plasma and brain concentrations in PTZ behavioral study; type: in vivo; conditions: mouse, between 0.3 and 1 mg/kg PO
Method in brief: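 Plasma and brain were collected from a subset of PTZ-study mice plus satellite PK mice (n = 3–4 per dose) after PO dosing. Brain was homogenized in 3 vol PBS, extracted by acetonitrile protein precipitation with internal standard, and quantified by LC-MS/MS against a spiked calibration curve.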

[14] = Plasma concentrations in rats designated for pharmacokinetic analysis; type: in vivo; conditions: rat, po
dentate granule cells = assay: Acute hippocampal slice recording, tonic current and sIPSCs after washout; type: cell-based, mouse; conditions: for tonic current density: 15 min pre-incubation, 30–50 min wash; for sIPSC amplitude / sIPSC decay: after 30–50 min wash
Method in brief: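 Acute brain slices from postnatal day 21 C57 mice were held in a holding chamber with 0.1 or 1 μM test compound for 15 min. They were then perfused (2 mL/min) with oxygenated ACSF for 30–50 min before whole-cell patch clamp of dentate granule cells (n = 6–7). Tonic current is the baseline shift with 100 μM picrotoxin, divided by capacitance. sIPSCs were inspected visually and only single-peak events were kept.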

[15] = target: human recombinant α2β2γ2 GABAA receptor (Homo sapiens, UniProt P47869+P47870); assay: Whole cell patch clamp, GABA-evoked currents, α2β2γ2 in Ltk cells; type: cell-based
Method in brief: as §1

[16] = system: other ion channel and hormone receptors, including AMPA and NMDA; conditions: ref Martinez-Botella et al., 2017; cited from earlier work
α1β2γ2 GABAA receptor [17] = target: T1, α1β2γ2 GABAA receptor; assay: Synergy with diazepam, α1β2γ2 in Ltk cells, isobolographic analysis; type: cell-based; conditions: for concentration applied alone required to reach 150% effect level: α1β2γ2, isobologram
[18] = target: human recombinant α5β3γ2 GABAA receptor (Homo sapiens, UniProt P28472+P31644); assay: IonWorks Barracuda patch clamp, α5β3γ2 in HEK cells; type: cell-based
Sequence of human recombinant α5β3γ2 GABAA receptor (P31644 32-462): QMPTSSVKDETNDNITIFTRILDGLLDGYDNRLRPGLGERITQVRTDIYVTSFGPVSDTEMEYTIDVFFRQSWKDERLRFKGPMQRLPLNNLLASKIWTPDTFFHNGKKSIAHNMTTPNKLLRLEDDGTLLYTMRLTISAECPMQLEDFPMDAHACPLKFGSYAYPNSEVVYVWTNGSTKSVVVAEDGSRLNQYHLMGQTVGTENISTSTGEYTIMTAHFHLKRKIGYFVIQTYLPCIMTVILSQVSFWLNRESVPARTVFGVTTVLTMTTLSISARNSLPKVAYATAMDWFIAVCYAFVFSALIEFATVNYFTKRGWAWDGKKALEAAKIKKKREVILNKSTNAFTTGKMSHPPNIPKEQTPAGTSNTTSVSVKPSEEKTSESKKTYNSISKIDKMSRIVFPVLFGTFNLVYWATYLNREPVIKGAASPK
Sequence of human recombinant α5β3γ2 GABAA receptor (P28472 26-473): as the sequence (P28472 26-473) above
Sequence of human recombinant α5β3γ2 GABAA receptor (P18507 40-475 partner): as the sequence (P18507 40-475 partner) above
Method in brief: as §3

[19] = system: transient receptor potential cation channel subfamily V member 1 receptor; conditions: 10 μM; ref Martinez-Botella et al., 2017; cited from earlier work

T1 sequence (P14867 28-456): as the sequence (P14867 28-456) above
T1 sequence (P47870 25-512 limits assumed): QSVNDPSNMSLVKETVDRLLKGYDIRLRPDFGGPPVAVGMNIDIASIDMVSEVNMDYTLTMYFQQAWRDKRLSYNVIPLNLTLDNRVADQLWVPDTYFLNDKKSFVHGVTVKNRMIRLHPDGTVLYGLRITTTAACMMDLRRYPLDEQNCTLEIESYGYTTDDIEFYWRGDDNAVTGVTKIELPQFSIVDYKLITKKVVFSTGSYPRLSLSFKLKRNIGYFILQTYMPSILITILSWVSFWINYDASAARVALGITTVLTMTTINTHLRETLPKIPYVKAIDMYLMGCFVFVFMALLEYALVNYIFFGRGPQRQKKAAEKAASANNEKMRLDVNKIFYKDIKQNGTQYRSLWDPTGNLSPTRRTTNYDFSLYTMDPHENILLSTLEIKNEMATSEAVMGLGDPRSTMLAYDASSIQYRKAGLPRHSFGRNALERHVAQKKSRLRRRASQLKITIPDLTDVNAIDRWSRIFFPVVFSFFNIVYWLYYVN
T1 sequence (P18507 40-475): as the sequence (P18507 40-475 partner) above

O=S(=O)(O)C1CCNCC1 [P4S, piperidine-4-sulphonic acid]
EC50 (α1β2γ2 GABAA receptor [1]; P4S alone): 45000 nM and 44500 nM | EC50 (α1β2γ2 GABAA receptor [1]; with 200 nM zuranolone): 25200 nM | Emax of P4S (α1β2γ2 GABAA receptor [1]; P4S alone, normalized to maximum current evoked by saturating GABA (100 μM)): 25%

C[C@@]1(O)CC[C@H]2[C@H](CC[C@@H]3[C@@H]2CC[C@]2(C)[C@@H](C(=O)Cn4cc(C#N)cn4)CC[C@@H]32)C1 [zuranolone, 3α-Hydroxy-3β-methyl-21-(4-cyano-1H-pyrazol-1’-yl)-19-nor-5β-pregnan-20-one]
inhibition of radioligand binding (sigma): 87% | EC50 (α4β3δ GABAA receptor [2]): 135 nM | EC50 (α1β2γ2 GABAA receptor [3]): 430 nM | EC50 (α4β3δ GABAA receptor [4]): 118 nM | Emax (α4β3δ GABAA receptor [4]; CHO): 556% | EC50 [5]: 1260 nM | sleep or wake time (β-band EEG power; 0.3 mg/kg PO): No changes in sleep or wake time | β-band EEG power relative to vehicle (β-band EEG power; 0.3 mg/kg PO, p = 0.58): did not elicit a significant increase | time of β-band EEG power peak post dose (β-band EEG power; 3 mg/kg PO): approximately 0.5 h | β-band EEG power at one hour vs vehicle (β-band EEG power; 3 mg/kg PO, p < 0.0005): significantly greater than vehicle | sleep time (β-band EEG power; 3 mg/kg PO): increased sleep time during the first hour | time of β-band EEG power peak (β-band EEG power; 20 mg/kg PO): ≤ 30 min | sleep time (β-band EEG power; 20 mg/kg PO): increased time spent in sleep during all three hours | β-band EEG power at one hour vs vehicle (β-band EEG power; 20 mg/kg PO, p = 0.79): not significantly different from vehicle | EC50 [6]: 293 nM | Emax ([6]; HEK293): 291% | tolerability ([7]; oral administration): generally well tolerated | pharmacokinetics following oral administration [7]: predictable pharmacokinetics | effects at 22 nuclear hormone receptors [8]: no significant effects | EC50 [9]: 516 nM | latency to tonic seizures (PTZ-induced seizures; mouse, 0.3 mg/kg PO, non-significant trend (p = 0.06)): 1033 ± 179 s | latency to tonic seizures (PTZ-induced seizures; mouse, 1, 3, and 10 mg/kg PO, 60 min prior to 120 mg/kg PTZ): ≥ 1688 ± 56 s | inhibition of radioligand binding (glycine): 57% | time of maximum plasma concentration (Cmax) post dose ([10]; 10 mg/kg IP): 30 min | time of maximum plasma concentration (Cmax) post dose ([10]; 10 mg/kg PO): 30 min | Cmax ([10]; ip): 3200 ng/mL | bioavailability ([10]; ip): 89% | Cmax ([10]; po): 1340 ng/mL | bioavailability ([10]; po): 62% | EC50 [11]: 390 nM | Emax ([11]; HEK293): 684% | EC50 [12]: 780 nM | effects at 8 cardiac ion channels (8 cardiac ion channels): no significant effects | brain concentrations [13]: 60 to 143 ng/g | concentration at 60 min ([14]; 0.3 mg/kg): 22 ng/mL | concentration at 60 min ([14]; 3 mg/kg): 301 ng/mL | concentration at 60 min ([14]; 20 mg/kg): 1470 ng/mL | tonic current density (dentate granule cells; 0.1 μM): 2.48 ± 0.7 pA/pF | sIPSC amplitude (dentate granule cells; 0.1 μM): 99 ± 26 pA | sIPSC decay (dentate granule cells; 0.1 μM): 10 ± 1 ms | tonic current density (dentate granule cells; 1 μM): 5.55 ± 1.3 pA/pF | sIPSC amplitude (dentate granule cells; 1 μM): 57 ± 7 pA | sIPSC decay (dentate granule cells; 1 μM): 24 ± 4 ms | sIPSC frequency (dentate granule cells; following zuranolone exposure): no change | EC50 [15]: 184 nM | selectivity for GABAA receptors vs other ion channel and hormone receptors [16]: selective | EC50 (α1β2γ2 GABAA receptor [17]): 844 nM | concentration required to potentiate the current greater than 150% (α1β2γ2 GABAA receptor [17]; α1β2γ2, coapplied with 100 nM DZP): 10 nM | interaction of zuranolone and DZP by isobolographic analysis (α1β2γ2 GABAA receptor [17]; α1β2γ2, coapplied zuranolone and DZP): synergistically | maximal potentiation (α1β2γ2 GABAA receptor [17]; α1β2γ2, in the presence of 100 nM DZP): 1084% | concentration applied alone required to reach 150% effect level (α1β2γ2 GABAA receptor [17]): 315 nM | maximal potentiation (α1β2γ2 GABAA receptor [17]; α1β2γ2, without DZP): 511% | EC50 [18]: 298 nM | Emax ([18]; HEK293): 534% | antagonist activity [19]: 96%

CN1C(=O)CN=C(c2ccccc2)c2cc(Cl)ccc21 [DZP, diazepam, reference compound]
potentiation of current when applied alone (α4β3δ GABAA receptor [2]; α4β3δ, DZP alone): did not potentiate | enhancement of GABA currents (α1β2γ2 GABAA receptor [17]; 100 nM DZP alone, α1β2γ2, 2 μM GABA): 104% | concentration applied alone required to reach 150% effect level (α1β2γ2 GABAA receptor [17]): 360 nM

— article PMC8265595 (Neuropharmacology, 2020)
